Legend:
Spleen = experiment: Drug level in balb/c mouse spleen at 15 nmol, ip after 24 hrs by liquid scintillation counting method; format: ADME, organism-based; settings: in vivo
Summary of the method: (§1)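 Male balb/c mice given C-14-labelled polyamide (quantitated by scintillation counting before dosing) as a single 15 nmol intraperitoneal dose per animal. Organs collected 24 h later and solubilized at +65 °C for at least 12 h, then decolorized with H2O2. C-14 counted by liquid scintillation, quench-corrected and normalized to organ weight. N = 5, mean with standard deviation.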

Liver [1] = experiment: Drug level in liver of matrigel-positive human A549 cells xenografted NSG mouse at 20 nmol, ip measured 5 weeks past engraftment by liquid scintillation counting method; format: ADME, organism-based; settings: in vivo, 840 h, in the assay text read “matrigel-negative” for “matrigel-positive”
Summary of the method: (§2)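 Male NSG mice obtained at 8 weeks of age. Tumours engrafted subcutaneously with 2.5 M cells (viability ≥95% by trypan blue) in medium or 1:1 Matrigel; naive animals had no graft. Mice received 20 nmol C-14 polyamide per animal intraperitoneally. Tissues harvested 24 h later, solubilized, decolorized, and counted by liquid scintillation. Values are quench-corrected and normalized to organ weight; each tissue was analysed individually.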

Kidney [2] = experiment: Drug level in kidney of human A549 cells xenografted NSG mouse at 20 nmol, ip after 24 hrs by liquid scintillation counting method; format: ADME, organism-based; settings: in vivo; summary of the method: as §2
Liver [3] = experiment: Drug level in balb/c mouse liver at 15 nmol, ip after 24 hrs by liquid scintillation counting method; format: ADME, organism-based; settings: in vivo; summary of the method: as §1
Liver [4] = experiment: Drug level in liver of matrigel-negative human A549 cells xenografted NSG mouse at 20 nmol, ip measured 5 weeks past engraftment by liquid scintillation counting method; format: ADME, organism-based; settings: in vivo, 840 h, in the assay text read “matrigel-positive” for “matrigel-negative”; summary of the method: as §2
Tumour [5] = experiment: Drug level in tumor of human A549 cells xenografted NSG mouse at 20 nmol, ip after 24 hrs by liquid scintillation counting method; format: ADME, organism-based, Neoplasm; settings: in vivo; summary of the method: as §2
Tumour [6] = experiment: Drug level in tumor of human U251 cells xenografted NSG mouse at 20 nmol, ip after 24 hrs by liquid scintillation counting method; format: ADME, organism-based, Neoplasm, U-251; settings: in vivo; summary of the method: as §2
Lung [7] = experiment: Drug level in lung of human A549 cells xenografted NSG mouse at 20 nmol, ip after 24 hrs by liquid scintillation counting method; format: ADME, organism-based; settings: in vivo; summary of the method: as §2
Kidney [8] = experiment: Drug level in balb/c mouse kidney at 15 nmol, ip after 24 hrs by liquid scintillation counting method; format: ADME, organism-based; settings: in vivo; summary of the method: as §1
Liver [9] = experiment: Drug level in liver of human LNCAP cells xenografted NSG mouse at 20 nmol, ip after 24 hrs by liquid scintillation counting method; format: ADME, organism-based; settings: in vivo; summary of the method: as §2
Kidney [10] = experiment: Drug level in kidney of human A549 cells and human LNCAP cells xenografted NSG mouse at 20 nmol, ip after 24 hrs by liquid scintillation counting method; format: ADME, organism-based; settings: in vivo; summary of the method: as §2
Tumour [11] = experiment: Drug level in tumor of matrigel-positive human A549 cells xenografted NSG mouse at 20 nmol, ip measured 3 to 4 weeks past engraftment by liquid scintillation counting method; format: ADME, organism-based, Neoplasm; settings: in vivo; summary of the method: as §2
Tumour [12] = experiment: Drug level in tumor of human LNCAP cells xenografted NSG mouse at 20 nmol, ip after 24 hrs by liquid scintillation counting method; format: ADME, organism-based, Neoplasm; settings: in vivo; summary of the method: as §2
Tumour [13] = experiment: Drug level in tumor of matrigel-negative human A549 cells xenografted NSG mouse at 20 nmol, ip measured 5 weeks past engraftment by liquid scintillation counting method; format: ADME, organism-based, Neoplasm; settings: in vivo, 840 h; summary of the method: as §2
Liver [14] = experiment: Drug level in liver of human A549 cells and human LNCAP cells xenografted NSG mouse at 20 nmol, ip after 24 hrs by liquid scintillation counting method; format: ADME, organism-based; settings: in vivo; summary of the method: as §2
Lung [15] = experiment: Drug level in lung of human LNCAP cells xenografted NSG mouse at 20 nmol, ip after 24 hrs by liquid scintillation counting method; format: ADME, organism-based; settings: in vivo; summary of the method: as §2
Pancreas = experiment: Drug level in balb/c mouse pancreas at 15 nmol, ip after 24 hrs by liquid scintillation counting method; format: ADME, organism-based; settings: in vivo; summary of the method: as §1
Tumour [16] = experiment: Drug level in tumor of matrigel-positive human A549 cells xenografted NSG mouse at 20 nmol, ip measured 5 weeks past engraftment by liquid scintillation counting method; format: ADME, organism-based, Neoplasm; settings: in vivo, 840 h; summary of the method: as §2
Tumour [17] = experiment: Drug level in tumor of matrigel-negative human A549 cells xenografted NSG mouse at 20 nmol, ip measured 3 to 4 weeks past engraftment by liquid scintillation counting method; format: ADME, organism-based, Neoplasm; settings: in vivo; summary of the method: as §2
Brain = experiment: Drug level in balb/c mouse brain at 15 nmol, ip after 24 hrs by liquid scintillation counting method; format: ADME, organism-based; settings: in vivo; summary of the method: as §1
Bone marrow = experiment: Drug level in balb/c mouse bone marrow at 15 nmol, ip after 24 hrs by liquid scintillation counting method; format: ADME, organism-based; settings: in vivo; summary of the method: as §1
Lung [18] = experiment: Drug level in lung of human U251 cells xenografted NSG mouse at 20 nmol, ip after 24 hrs by liquid scintillation counting method; format: ADME, organism-based, U-251; settings: in vivo; summary of the method: as §2
Liver [19] = experiment: Drug level in liver of human U251 cells xenografted NSG mouse at 20 nmol, ip after 24 hrs by liquid scintillation counting method; format: ADME, organism-based, U-251; settings: in vivo; summary of the method: as §2
Liver [20] = experiment: Drug level in liver of human A549 cells xenografted NSG mouse at 20 nmol, ip after 24 hrs by liquid scintillation counting method; format: ADME, organism-based; settings: in vivo; summary of the method: as §2
Kidney [21] = experiment: Drug level in kidney of naive NSG mouse at 20 nmol, ip after 24 hrs by liquid scintillation counting method; format: ADME, organism-based; settings: in vivo; summary of the method: as §2

With `CC(=O)N[C@H](CCNC(=O)c1cc(NC(=O)c2cc(NC(=O)c3cc(NC(=O)c4nccn4C)cn3C)cn2C)cn1C)C(=O)Nc1cnc(C(=O)Nc2cc(C(=O)Nc3cc(C(=O)Nc4cc(C(=O)NCCCN(C)CCCN[14C](=O)c5cccc([14C](=O)O)c5)n(C)c4)n(C)c3)n(C)c2)n1C` the Drug uptake (Spleen) was 0.32 mg/kg, the Drug uptake (Liver [1]) was 0.55 mg/kg and the Drug uptake (Kidney [2]) was 0.27 mg/kg. It also gave a Drug uptake (Liver [3]) of 0.49 mg/kg, a Drug uptake (Liver [4]) of 0.65 mg/kg and a Drug uptake (Tumour [5]) of 0.23 mg/kg. It also gave a Drug uptake (Tumour [6]) of 0.65 mg/kg, a Drug uptake (Lung [7]) of 0.15 mg/kg and a Drug uptake (Kidney [8]) of 0.22 mg/kg. It also gave a Drug uptake (Liver [9]) of 1.04 mg/kg, a Drug uptake (Kidney [10]) of 0.27 mg/kg and a Drug uptake (Tumour [11]) of 0.23 mg/kg. It also gave a Drug uptake (Tumour [12]) of 1.5 mg/kg, a Drug uptake (Tumour [13]) of 0.25 mg/kg and a Drug uptake (Liver [14]) of 1.04 mg/kg. It also gave a Drug uptake (Lung [15]) of 0.12 mg/kg, a Drug uptake (Pancreas) of 0.15 mg/kg and a Drug uptake (Tumour [16]) of 0.59 mg/kg. The Drug uptake (Tumour [17]) was 0.23 mg/kg, the Drug uptake (Brain) was “Not Active” and the Drug uptake (Bone marrow) was 0.24 mg/kg. It also gave a Drug uptake (Lung [18]) of 0.12 mg/kg, a Drug uptake (Liver [19]) of 0.57 mg/kg and a Drug uptake (Liver [20]) of 0.57 mg/kg. For the same molecule, the Drug uptake (Kidney [21]) was 0.23 mg/kg.
